Experiments:
HRECs [1] = test: Scratch wound migration assay; format: cell-based, human; settings: 8 hour treatment, dose dependent
Procedure, shortened: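 HRECs were grown to confluence in 96-well plates at 37°C, scratched down the well centre with a pipette tip, and treated with test compound. Brightfield images were taken at 8 h. Cells migrating into the scratch were counted manually in six images per treatment and normalised to DMSO. Replicate runs were live-imaged. n=4 technical.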

[2] = system: iCEC2 choroidal endothelial cells; test: iCEC2 proliferation assay; format: cell-based, human; settings: 48 hour treatment
HRECs [3] = test: Matrigel-based tube formation assay; format: cell-based, human; settings: 8 hour treatment, qualitative
Procedure, shortened: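 Matrigel was solidified 20 min at 37°C. HRECs were added at 15,000/well in EGM-2 and dosed with test compound in DMSO. Tubes were watched by brightfield every 2 h and imaged at 8 h. Total tubule length from six images per treatment was normalised to DMSO controls. n=6 technical.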

[4] = system: FECH activity in HRECs (PPIX accumulation); test: Protoporphyrin IX buildup assay; format: cell-based, human; settings: highest dose, co-treated with 5-ALA, 3 hour treatment, vs. DMSO
recombinant FECH [5] = target: T1, recombinant FECH (Homo sapiens, UniProt P22830); test: 4e-FECH enzyme kinetic analysis; format: biochemical; settings: vs. substrate mesoporphyrin IX; Vmax consistent, KM increased
T1 sequence (P22830 55-423): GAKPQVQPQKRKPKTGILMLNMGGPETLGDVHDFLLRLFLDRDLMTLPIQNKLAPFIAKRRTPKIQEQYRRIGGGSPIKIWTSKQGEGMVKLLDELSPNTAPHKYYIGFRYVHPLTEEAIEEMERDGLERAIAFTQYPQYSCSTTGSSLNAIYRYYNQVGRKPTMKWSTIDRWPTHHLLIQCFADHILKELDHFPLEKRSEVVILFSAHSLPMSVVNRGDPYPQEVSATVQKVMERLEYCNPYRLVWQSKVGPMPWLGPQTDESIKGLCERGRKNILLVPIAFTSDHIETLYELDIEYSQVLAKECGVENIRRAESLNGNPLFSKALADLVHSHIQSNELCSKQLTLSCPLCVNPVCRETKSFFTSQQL

[6] = system: Human Retinal Endothelial Cell (HREC); test: HREC proliferation assay; format: cell-based; settings: 48 hour treatment, qualitative
[7] = system: choroidal neovascularization
HRECs [8] = test: In vitro apoptosis assays; format: cell-based, human; settings: 16 hour treatment, 10, 30 and 100 μM
Procedure, shortened: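 HRECs on coated chamber slides, 70% confluent, were treated 16 h with vehicle, test compound (10, 30, 100 μM), or positive controls (1 μM staurosporine for caspase, 10 μM DNase I for TUNEL). After 4% PFA fixation: Triton permeabilisation, anti-cleaved caspase-3 (1:200, overnight, 4°C), fluorescent secondary and Hoechst; or a Click-iT TUNEL kit. Stained cells were counted as % of nuclei in three 40x fields. Three biological repeats.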

recombinant FECH [9] = target: T1, recombinant FECH; test: FECH enzymatic activity assay; format: biochemical; settings: for inhibitory activity against recombinant FECH: qualitative
[10] = target: dopamine D2 receptor DRD2S (Homo sapiens, UniProt P14416); test: SafetyScan off-target analysis, DRD2S; format: cell-based
Sequence of dopamine D2 receptor DRD2S (P14416 1-414 isoform P14416-2): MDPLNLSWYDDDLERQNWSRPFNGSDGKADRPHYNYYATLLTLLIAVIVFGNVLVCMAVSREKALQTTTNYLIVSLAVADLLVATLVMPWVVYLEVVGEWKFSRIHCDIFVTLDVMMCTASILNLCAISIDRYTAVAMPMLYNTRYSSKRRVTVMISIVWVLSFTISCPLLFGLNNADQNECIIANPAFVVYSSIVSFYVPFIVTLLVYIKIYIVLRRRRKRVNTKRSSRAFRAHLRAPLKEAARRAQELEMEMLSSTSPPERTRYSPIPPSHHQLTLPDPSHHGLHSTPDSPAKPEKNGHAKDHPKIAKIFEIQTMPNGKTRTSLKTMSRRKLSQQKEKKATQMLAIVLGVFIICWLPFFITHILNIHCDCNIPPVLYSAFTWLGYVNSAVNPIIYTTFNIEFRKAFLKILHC

PPIX and heme in HRECs = test: Porphyrin and heme analysis; format: cell-based, human; settings: 30 μM 4e ± 1 mM 5-ALA
Procedure, shortened: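 HRECs were grown to 80% confluence and serum-starved overnight. Cells received DMSO or 30 μM test compound for 1 h, then 1 mM 5-ALA or water for a further 2 h. They were pelleted in cold PBS and frozen. Heme and porphyrins were quantified by a core facility following its posted protocols. n=3.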

[11] = system: COXIV subunit I expression in HRECs; test: Immunoblot for hemoprotein COXIV subunit I; format: cell-based, human; settings: 16 hours, dose dependent (10, 30 or 100 μM)
Procedure, shortened: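 HRECs were treated 16 h with test compound (10, 30 or 100 μM), a reference FECH inhibitor (10 μM) or DMSO. Arms were: 6 h pretreatment with 100 μM succinylacetone or water, or after treatment, medium replaced by EBM-2 with 0.2% serum and 10 μM hemin. Lysate protein (40 μg) was run on 12% SDS-PAGE and PVDF, probed with anti-COX4I1 (1:1000) and β-actin (1:2000). n=3 biological.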

ARPE19 cells [12] = test: ARPE19 proliferation assay; format: cell-based, human; settings: 48 hour treatment
HRECs [13] = settings: ref Basavarajappa et al., 2017; cited from earlier work
[14] = system: Human Retinal Endothelial Cell (HREC); settings: HRECs; ref Basavarajappa et al., 2017; cited from earlier work
ARPE19 cells [15] = settings: ref Basavarajappa et al., 2017; cited from earlier work
HRECs [16] = settings: ref Basavarajappa et al., 2017; cited from earlier work; remark: listed apart in the source
[17] = recombinant FECH activity assay

For `CC(C)(C)c1ccc(-c2nc3[nH]c(CNc4ccc5ccccc5n4)cc(=O)n3n2)cc1` [4e, 2-(4-(tert-Butyl)phenyl)-5-((quinolin-2-ylamino)methyl)-[1,2,4]triazolo[1,5-a]pyrimidin-7(4H)-one], the HREC migration (HRECs [1]) was “blocked the migration ability”, the “proliferation of iCEC2 cells” value [2] was “more potent than NMPP” and the HREC tube formation (HRECs [3]) was “blocked tube formation of HRECs”. For the same molecule, the “PPIX accumulation in HRECs” value [4] was “statistically significant PPIX accumulation”, the mode of inhibition (recombinant FECH [5]) was “competitive inhibition” and the “HREC proliferation (antiproliferative effect)” value (“HREC proliferation” for short) [6] was “anti-proliferative”. The “ocular toxicity (fundus images, OCT)” value ([7]; day 0, 7 and 14 after laser, intravitreal) was “no obvious signs of toxicity”, the “decrease in lesion volume (agglutinin and GS-IB4 signal, choroidal flat mounts)” value ([7]; day 14, both tested doses (50 and 100 μM intravitreal)) was over 50% and the “OCT lesion volume relative to control” value ([7]; day 14, final intravitreal concentrations of 50 μM as well as 100 μM) was “significantly reduced”. For the same molecule, the “leakage on fluorescein angiography (FA)” value ([7]; day 14, qualitative) was “smaller”, the “apoptosis in HRECs (cleaved caspase-3, TUNEL)” value (HRECs [8]) was “did not lead to apoptosis” and the “inhibitory activity against recombinant FECH” value (“inhibitory activity” for short) (recombinant FECH [9]) was “showed inhibitory activity”. For the same molecule, the “IC50 value (range in words)” value (recombinant FECH [9]; [17]) was “high nanomolar range”, the EC50 [10] was 98 µM and the “PPIX level in HRECs” value (PPIX and heme in HRECs) was “buildup of FECH substrate PPIX”. The “heme level in HRECs” value (PPIX and heme in HRECs) was “decrease in heme”, the “COXIV subunit I levels in HRECs” value [11] was “decreased COXIV levels” and the “antiproliferative effect on ARPE19 cells” value (ARPE19 cells [12]) was “did not have a substantial antiproliferative effect”.

For N-methylprotoporphyrin [NMPP], the “proliferation of iCEC2 cells” value [2] is listed as “antiproliferative”, the “inhibition of HREC migration, active concentrations” value (HRECs [13]) is listed as “single-digit micromolar concentrations” and the GI50 [14] is listed as 30 µM. For the same molecule, the “proliferation of ARPE19 cells” value (ARPE19 cells [15]) was “did not block proliferation”, the “inhibition of HREC tube formation, active concentrations” value (HRECs [16]) was “single-digit micromolar concentrations” and the FECH activity inhibition (recombinant FECH [9]; 10 μM, positive control in the screen) was “completely inhibited”. The IC50 (recombinant FECH [9]; [17]) was 0.45 µM.

For `CCCc1cc(=O)n2nc(CNc3ccc(Cl)cc3)nc2[nH]1` [5f, 2-(((4-Chlorophenyl)amino)methyl)-5-propyl-[1,2,4]triazolo[1,5-a]pyrimidin-7(4H)-one], the “inhibitory activity” value (recombinant FECH [9]) was “potent FECH inhibitors”.

With `CCCc1cc(=O)n2nc(CNc3ccc(F)c(F)c3)nc2[nH]1` [5k, 2-(((3,4-Difluorophenyl)amino)methyl)-5-propyl-[1,2,4]triazolo[1,5-a]pyrimidin-7(4H)-one] the “HREC proliferation” value [6] was “did not affect HREC proliferation” and the “inhibitory activity” value (recombinant FECH [9]) was “strongest inhibitory activity”.

In the case of `CCCc1cc(=O)n2nc(CNc3ccc(F)c(Cl)c3)nc2[nH]1` [5i, 2-(((3-Chloro-4-fluorophenyl)amino)methyl)-5-propyl-[1,2,4]triazolo[1,5-a]pyrimidin-7(4H)-one], the “HREC proliferation” value [6] is reported as “did not affect HREC proliferation” and the “inhibitory activity” value (recombinant FECH [9]) is reported as “strongest inhibitory activity”.

In the case of `CCCc1cc(=O)n2nc(CNc3ccc(C)cc3)nc2[nH]1` [5c, 5-Propyl-2-((p-tolylamino)methyl)-[1,2,4]triazolo[1,5-a]pyrimidin-7(4H)-one], the HREC tube formation (HRECs [3]) is reported as “blocked tube formation of HRECs”, the “HREC proliferation” value [6] is reported as “anti-proliferative” and the “IC50 value (range in words)” value (recombinant FECH [9]; [17]) is reported as “high nanomolar range”.

— paper PMC9233146 (Cell chemical biology, 2022)
